According to ChEMBL document CHEMBL5678799 (Biochem J, 2009):
Active and inactive are the calls of the source. The calls are words filed in the database; no cut-off is given here.

How the values were obtained:
[1] = target: Serine/threonine-protein kinase PAK 5 (Homo sapiens) (UniProt Q9P286); test: Inhibition of recombinant human N-terminal GST-tagged PAK5 (2 to 719 residues) expressed in Escherichia coli assessed as remaining activity at 10 uM using RRRLSFAEPG as substrate incubated for 30 mins in presence of [gamma-33P]ATP by filter binding method relative to control
Outline: (§1)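 Panel assays were run for 30 min at 21 °C, within the linear range for time and enzyme. […] Results are percent activity remaining relative to compound-free control, averaged from triplicate ± S.D.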

[2] = target: Aurora kinase B (Homo sapiens) (UniProt Q96GD4); test: Inhibition of recombinant human N-terminal His6-tagged Aurora B (1 to 344 residues) expressed in Escherichia coli assessed as remaining activity at 10 uM using LRRLSLGLRRLSLGLRRLSLGLRRLSLG as substrate incubated for 30 mins in presence of [gamma-33P]ATP by filter binding method relative to control
[3] = target: Mitogen-activated protein kinase 15 (Homo sapiens) (UniProt Q8TD08); test: Inhibition of recombinant human N-terminal His6-tagged ERK8 (2 to 544 residues) expressed in baculovirus infected Sf21 cells assessed as remaining activity at 10 uM using MBP as substrate incubated for 30 mins in presence of [gamma-33P]ATP by filter binding method relative to control
Outline: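 Radiometric kinase panel run robotically at room temperature (21 °C) for 30 min, linear in time and enzyme. […] Activity is expressed as percent of control without compound, from triplicate determinations ± S.D.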

[4] = target: MAP kinase-activated protein kinase 5 (Homo sapiens) (UniProt Q8IW41); test: Inhibition of recombinant human His6-tagged PRAK (1 to 471 residues) expressed in baculovirus infected Sf21 cells assessed as remaining activity at 10 uM using phosphorylase b peptide as substrate incubated for 30 mins in presence of [gamma-33P]ATP by filter binding method relative to control
Outline: (§2)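 Robotic radiometric panel assay, 30 min at room temperature (21 °C), with 10 mM magnesium acetate. […] Compound at 1 or 10 µM. Residual activity expressed relative to compound-free control; triplicate average ± S.D.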

[5] = target: Mitogen-activated protein kinase 3 (Homo sapiens) (UniProt P27361); test: Inhibition of recombinant human N-terminal GST-tagged ERK1 (2 to 379 residues) expressed in Escherichia coli assessed as remaining activity at 10 uM using MBP as substrate incubated for 30 mins in presence of [gamma-33P]ATP by filter binding method relative to control
Outline: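 Kinase panel run robotically at 21 °C for 30 min, linear in time and enzyme. […] Compound tested at 1 or 10 µM. Activity given as percentage of incubations without compound, mean of triplicates ± S.D.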

MEF = test: Induction of cell cycle arrest in mLST8 knockout MEF cells assessed as accumulation at G1 phase at 3 uM incubated for 1 to 3 days by propidium iodide staining based flow cytometric analysis (reference value: 22.2 +/- 0.59%); type: toxicity; conditions: mouse, time 1-3 day
[6] = target: Dual specificity tyrosine-phosphorylation-regulated kinase 3 (Homo sapiens) (UniProt O43781); test: Inhibition of recombinant human N-terminal GST-tagged DYRK3 (1 to 588 residues) expressed in Escherichia coli assessed as remaining activity at 1 uM using KKISGRLSPIMTEQ as substrate incubated for 30 mins in presence of [gamma-33P]ATP by filter binding method relative to control
Outline: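 Radiometric kinase panel run robotically at 21 °C for 30 min, linear in time and enzyme. […] Activity expressed as percentage of control without inhibitor; triplicate determinations.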

[7] = target: 3-phosphoinositide-dependent protein kinase 1 (Homo sapiens) (UniProt O15530); test: Inhibition of recombinant human His6-tagged PDK1 (52 to 556 residues) expressed in baculovirus infected Sf21 cells assessed as remaining activity at 10 uM using PDKtide as substrate incubated for 30 mins in presence of [gamma-33P]ATP by filter binding method relative to control; outline: as §2
[8] = target: Proto-oncogene tyrosine-protein kinase Src (Homo sapiens) (UniProt P12931); test: Inhibition of recombinant human N-terminal His6-tagged SRC (1 to 536 residues) expressed in baculovirus infected Sf21 cells assessed as remaining activity at 10 uM using KVEKIGEGTYGVVYK as substrate incubated for 30 mins in presence of [gamma-33P]ATP by filter binding assay relative to control
mTORC2 (Homo sapiens) = mTORC2 (Homo sapiens) (UniProt P42345+Q6R327+Q9BVC4+Q9BPZ7); conditions: HEK293, dose 100-1000 nM, time 20.0 min
[9] = target: Serine/threonine-protein kinase PLK1 (Homo sapiens) (UniProt P53350); test: Inhibition of recombinant human N-terminal His6-tagged PLK1 (1 to 603 residues) expressed in baculovirus infected Sf21 cells assessed as remaining activity at 10 uM using ISDELMDATFADQEAKKK as substrate incubated for 30 mins in presence of [gamma-33P]ATP by filter binding method relative to control
Outline: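 Radiometric panel assay run robotically at 21 °C for 30 min, linear in time and enzyme. […] Activity is expressed as percentage of the compound-omitted control, averaged from triplicates ± S.D.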

[10] = target: Insulin receptor (Homo sapiens) (UniProt P06213); test: Inhibition of recombinant human N-terminal His6-tagged IR (1001 to 1382 residues) expressed in baculovirus infected Sf21 cells assessed as remaining activity at 1 uM using KKSRGDYMTMQIG as substrate incubated for 30 mins in presence of [gamma-33P]ATP by filter binding method relative to control; outline: as §1
[11] = target: Serine/threonine-protein kinase mTOR (Mus musculus) (UniProt Q9JLN9); test: Inhibition of mTOR in MEF cells assessed as reduction in 4E-BP1 phosphorylation at T37/46 residues at 1 uM incubated for 30 mins by immunoblot analysis; type: cell-based
Outline: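 Cells (MEFs, wild-type or knockout, or HeLa) kept in 10% serum, then exposed 30 min to inhibitor or vehicle at the stated level. Washed twice in ice-cold PBS and lysed in Tris lysis buffer with CHAPS, phosphatase and protease inhibitors. Lysates cleared at 18000 g and immunoblotted with phospho-specific antibodies and ECL detection. Blots are representative of three experiments.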

[12] = target: Phosphorylase b kinase gamma catalytic chain, skeletal muscle/heart isoform (Homo sapiens) (UniProt Q16816); test: Inhibition of recombinant human N-terminal GST-tagged PHKgamma1 (2 to 297 residues) expressed in Escherichia coli assessed as remaining activity at 1 uM using phosphorylase b peptide as substrate incubated for 30 mins in presence of [gamma-33P]ATP by filter binding method relative to control
Outline: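 Incubation was 30 min at room temperature (21 °C) under conditions linear with time and enzyme amount. Activity is reported as percent of control lacking compound, triplicate mean ± S.D.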

[13] = target: Serine/threonine-protein kinase 26 (Homo sapiens) (UniProt Q9P289); test: Inhibition of recombinant human N-terminal His6-tagged MST4 (1 to 416 residues) expressed in baculovirus infected Sf21 cells assessed as remaining activity at 1 uM using MBP as substrate incubated for 30 mins in presence of [gamma-33P]ATP by filter binding method relative to control
Serine/threonine-protein kinase 26 (Homo sapiens), sequence (Q9P289 2-416 limits assumed): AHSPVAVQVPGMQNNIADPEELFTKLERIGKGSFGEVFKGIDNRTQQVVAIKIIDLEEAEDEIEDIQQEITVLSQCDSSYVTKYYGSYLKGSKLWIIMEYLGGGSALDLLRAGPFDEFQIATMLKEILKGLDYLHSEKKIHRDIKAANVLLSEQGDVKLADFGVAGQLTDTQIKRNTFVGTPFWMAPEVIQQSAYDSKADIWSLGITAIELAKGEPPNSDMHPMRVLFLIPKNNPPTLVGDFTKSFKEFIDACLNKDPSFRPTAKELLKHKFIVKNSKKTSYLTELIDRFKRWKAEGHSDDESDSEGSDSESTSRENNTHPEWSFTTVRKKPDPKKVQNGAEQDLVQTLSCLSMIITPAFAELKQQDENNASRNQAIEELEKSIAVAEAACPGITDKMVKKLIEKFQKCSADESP

Mitogen-activated protein kinase 3 (Homo sapiens), sequence (P27361 whole entry, the tested form may be a part): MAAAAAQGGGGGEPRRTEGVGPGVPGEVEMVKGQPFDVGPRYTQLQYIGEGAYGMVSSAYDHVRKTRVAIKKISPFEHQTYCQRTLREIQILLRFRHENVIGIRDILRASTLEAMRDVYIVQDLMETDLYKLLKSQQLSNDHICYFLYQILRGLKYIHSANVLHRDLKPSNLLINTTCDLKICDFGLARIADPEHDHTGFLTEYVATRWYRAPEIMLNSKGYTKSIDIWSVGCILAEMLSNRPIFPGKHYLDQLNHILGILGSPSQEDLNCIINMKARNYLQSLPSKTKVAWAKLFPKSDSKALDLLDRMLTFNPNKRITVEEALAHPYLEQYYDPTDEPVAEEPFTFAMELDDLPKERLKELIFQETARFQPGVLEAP
Aurora kinase B (Homo sapiens), sequence (Q96GD4 whole entry, the tested form may be a part): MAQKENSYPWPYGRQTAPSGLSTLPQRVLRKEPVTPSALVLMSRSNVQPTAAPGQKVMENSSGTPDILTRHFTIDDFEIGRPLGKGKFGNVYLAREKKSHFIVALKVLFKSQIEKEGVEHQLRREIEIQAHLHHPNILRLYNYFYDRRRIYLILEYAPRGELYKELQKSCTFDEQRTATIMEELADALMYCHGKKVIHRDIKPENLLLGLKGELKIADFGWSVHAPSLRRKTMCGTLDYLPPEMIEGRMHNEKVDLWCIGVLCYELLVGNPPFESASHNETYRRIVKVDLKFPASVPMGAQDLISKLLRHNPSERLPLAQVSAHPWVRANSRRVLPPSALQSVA
3-phosphoinositide-dependent protein kinase 1 (Homo sapiens), sequence (O15530 whole entry, the tested form may be a part): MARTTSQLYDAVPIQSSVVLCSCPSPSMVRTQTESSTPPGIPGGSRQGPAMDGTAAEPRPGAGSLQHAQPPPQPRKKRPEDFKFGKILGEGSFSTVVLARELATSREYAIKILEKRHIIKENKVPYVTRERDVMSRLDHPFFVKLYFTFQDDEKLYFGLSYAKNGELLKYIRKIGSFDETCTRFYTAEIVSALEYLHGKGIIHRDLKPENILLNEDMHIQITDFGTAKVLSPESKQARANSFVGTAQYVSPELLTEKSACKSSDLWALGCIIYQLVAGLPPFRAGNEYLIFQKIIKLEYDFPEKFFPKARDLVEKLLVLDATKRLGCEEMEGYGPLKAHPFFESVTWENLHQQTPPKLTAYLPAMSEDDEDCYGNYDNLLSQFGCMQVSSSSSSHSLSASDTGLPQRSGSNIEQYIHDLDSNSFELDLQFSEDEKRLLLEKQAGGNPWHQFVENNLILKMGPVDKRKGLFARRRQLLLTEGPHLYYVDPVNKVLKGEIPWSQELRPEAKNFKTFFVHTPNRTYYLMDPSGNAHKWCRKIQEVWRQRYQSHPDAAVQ
Serine/threonine-protein kinase PAK 5 (Homo sapiens), sequence (Q9P286 whole entry, looked up, the tested form may be a part): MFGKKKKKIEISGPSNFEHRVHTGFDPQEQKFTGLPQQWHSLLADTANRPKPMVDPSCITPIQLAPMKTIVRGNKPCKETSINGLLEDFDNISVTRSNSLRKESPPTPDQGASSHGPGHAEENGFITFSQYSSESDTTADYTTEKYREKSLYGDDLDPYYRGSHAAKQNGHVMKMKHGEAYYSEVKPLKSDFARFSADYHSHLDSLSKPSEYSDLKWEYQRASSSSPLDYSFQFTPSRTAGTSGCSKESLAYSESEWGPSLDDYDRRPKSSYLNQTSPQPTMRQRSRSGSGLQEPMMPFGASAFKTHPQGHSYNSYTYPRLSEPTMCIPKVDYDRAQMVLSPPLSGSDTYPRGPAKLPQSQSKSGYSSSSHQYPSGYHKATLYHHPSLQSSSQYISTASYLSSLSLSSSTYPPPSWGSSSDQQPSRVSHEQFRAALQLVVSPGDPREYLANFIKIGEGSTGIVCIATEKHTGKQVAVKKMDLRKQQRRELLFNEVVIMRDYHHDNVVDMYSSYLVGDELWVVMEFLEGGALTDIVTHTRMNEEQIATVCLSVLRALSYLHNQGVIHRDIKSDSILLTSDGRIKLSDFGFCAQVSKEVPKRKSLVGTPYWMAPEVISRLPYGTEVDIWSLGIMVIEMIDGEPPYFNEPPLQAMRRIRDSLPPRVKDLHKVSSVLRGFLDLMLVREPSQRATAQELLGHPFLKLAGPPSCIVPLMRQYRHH
Mitogen-activated protein kinase 15 (Homo sapiens), sequence (Q8TD08 whole entry, the tested form may be a part): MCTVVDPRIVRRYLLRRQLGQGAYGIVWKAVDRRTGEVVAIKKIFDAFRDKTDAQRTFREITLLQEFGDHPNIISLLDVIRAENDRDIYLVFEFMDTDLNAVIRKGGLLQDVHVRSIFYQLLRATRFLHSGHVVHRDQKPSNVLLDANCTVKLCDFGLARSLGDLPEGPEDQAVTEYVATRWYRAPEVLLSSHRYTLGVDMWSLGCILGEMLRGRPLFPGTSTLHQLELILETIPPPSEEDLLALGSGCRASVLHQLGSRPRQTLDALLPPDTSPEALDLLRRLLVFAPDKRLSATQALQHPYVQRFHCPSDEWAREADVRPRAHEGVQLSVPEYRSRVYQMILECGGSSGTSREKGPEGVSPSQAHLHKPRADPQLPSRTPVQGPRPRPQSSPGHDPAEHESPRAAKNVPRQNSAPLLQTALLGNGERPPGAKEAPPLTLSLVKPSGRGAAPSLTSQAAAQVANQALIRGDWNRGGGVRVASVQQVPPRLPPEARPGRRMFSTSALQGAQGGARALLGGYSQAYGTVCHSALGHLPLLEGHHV
Insulin receptor (Homo sapiens), sequence (P06213 28-758 limits assumed): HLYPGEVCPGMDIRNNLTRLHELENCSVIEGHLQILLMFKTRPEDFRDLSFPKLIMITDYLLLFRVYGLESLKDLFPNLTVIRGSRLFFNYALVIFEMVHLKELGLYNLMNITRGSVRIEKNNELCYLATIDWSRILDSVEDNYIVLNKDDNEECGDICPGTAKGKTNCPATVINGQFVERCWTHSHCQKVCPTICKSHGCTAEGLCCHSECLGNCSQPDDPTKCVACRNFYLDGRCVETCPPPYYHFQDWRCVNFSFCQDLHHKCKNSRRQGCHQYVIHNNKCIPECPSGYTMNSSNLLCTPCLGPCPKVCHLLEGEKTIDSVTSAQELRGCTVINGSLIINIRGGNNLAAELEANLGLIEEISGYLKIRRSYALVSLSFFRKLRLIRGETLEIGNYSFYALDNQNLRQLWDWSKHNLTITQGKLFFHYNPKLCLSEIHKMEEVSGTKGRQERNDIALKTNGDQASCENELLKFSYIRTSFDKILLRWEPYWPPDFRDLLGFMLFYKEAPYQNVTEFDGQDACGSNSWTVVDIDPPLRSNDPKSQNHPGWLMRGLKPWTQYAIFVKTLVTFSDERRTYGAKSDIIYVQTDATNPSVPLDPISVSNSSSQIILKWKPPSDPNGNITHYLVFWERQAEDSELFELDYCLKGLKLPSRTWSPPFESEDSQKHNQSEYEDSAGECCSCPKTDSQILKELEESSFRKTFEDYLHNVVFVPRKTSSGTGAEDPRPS
Insulin receptor (Homo sapiens), sequence (P06213 763-1382 limits assumed): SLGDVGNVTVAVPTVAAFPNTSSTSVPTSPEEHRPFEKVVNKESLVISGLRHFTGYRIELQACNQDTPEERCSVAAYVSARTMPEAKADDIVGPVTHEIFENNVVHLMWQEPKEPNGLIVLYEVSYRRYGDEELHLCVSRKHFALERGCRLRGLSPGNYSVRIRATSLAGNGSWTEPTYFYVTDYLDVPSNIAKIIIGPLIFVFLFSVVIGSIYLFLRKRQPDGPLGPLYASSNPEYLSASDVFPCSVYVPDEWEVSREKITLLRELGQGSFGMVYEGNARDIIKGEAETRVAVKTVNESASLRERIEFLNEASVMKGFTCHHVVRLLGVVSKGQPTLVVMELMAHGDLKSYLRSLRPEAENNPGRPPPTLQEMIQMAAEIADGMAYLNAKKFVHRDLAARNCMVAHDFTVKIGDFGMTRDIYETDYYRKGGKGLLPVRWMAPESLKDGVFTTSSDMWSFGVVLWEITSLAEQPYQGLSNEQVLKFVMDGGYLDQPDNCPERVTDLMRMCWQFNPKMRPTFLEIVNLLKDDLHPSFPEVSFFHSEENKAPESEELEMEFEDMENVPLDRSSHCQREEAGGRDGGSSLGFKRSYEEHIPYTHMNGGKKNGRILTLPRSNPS
MAP kinase-activated protein kinase 5 (Homo sapiens), sequence (Q8IW41 whole entry, the tested form may be a part): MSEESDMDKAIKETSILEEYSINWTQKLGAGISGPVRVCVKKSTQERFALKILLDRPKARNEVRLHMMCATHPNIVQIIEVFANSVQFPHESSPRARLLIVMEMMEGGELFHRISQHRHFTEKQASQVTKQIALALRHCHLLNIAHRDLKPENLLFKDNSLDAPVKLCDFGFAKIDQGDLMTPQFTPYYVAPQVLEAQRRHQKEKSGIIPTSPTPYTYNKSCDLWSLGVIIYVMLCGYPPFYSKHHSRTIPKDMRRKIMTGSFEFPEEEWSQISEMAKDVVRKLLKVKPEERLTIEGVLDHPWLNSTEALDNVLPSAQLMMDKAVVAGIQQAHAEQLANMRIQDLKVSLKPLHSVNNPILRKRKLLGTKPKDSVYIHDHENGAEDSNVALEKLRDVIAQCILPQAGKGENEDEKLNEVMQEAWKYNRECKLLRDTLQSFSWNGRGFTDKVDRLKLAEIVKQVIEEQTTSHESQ

For `COc1ccc(-c2ccc3c(N4CCOCC4)nc(N4C[C@@H](C)O[C@@H](C)C4)nc3n2)cc1CO` [Ku-0063794], the Activity [1] was 81%, the Activity [2] was 86% and the Activity [3] was 92%. The Activity [4] was 87%, the Activity [5] was 87% and the Activity (MEF) was 47.3%. For the same compound, the Activity [6] was 88%, the Activity [7] was 91% and the Activity [8] was 86%. The inhibition (mTORC2 (Homo sapiens)) was “Active”, the Activity [9] was 94% and the Activity [10] was 81%. The inhibition [11] was “Active”, the Activity [12] was 89% and the Activity [13] was 87%.
